Legend:
[1] = target: T1, Bromodomain-containing protein 4 (Homo sapiens, UniProt O60885); assay: Inhibition of recombinant human His-tagged BRD4 bromodomain 1/2 (2 to 1362 residues) expressed in […] insect cells using biotinylated H4(1 to 21)K5/8/12/16Ac peptide as substrate preincubated for 30 mins followed by substrate addition and measured after 30 mins by Alpha screen assay
[2] = target: Bromodomain-containing protein 3 (Homo sapiens) (UniProt Q15059); assay: Binding affinity to BRD3 bromodomain 2 (unknown origin) at 20 uM by Alpha screen assay relative to control
[3] = target: Bromodomain-containing protein 2 (Homo sapiens) (UniProt P25440); assay: Binding affinity to BRD2 bromodomain 2 (unknown origin) at 20 uM by Alpha screen assay relative to control
[4] = target: T1, Bromodomain-containing protein 4; assay: Binding affinity to recombinant human His-tagged BRD4 bromodomain 2 expressed in […] insect cells using biotinylated H4(1 to 21)K5/8/12/16Ac peptide as substrate at 20 uM preincubated for 30 mins followed by substrate addition and measured after 30 mins by Alpha screen assay relative to control
Peregrin (Homo sapiens) = target: T2, Peregrin (Homo sapiens) (UniProt P55201); assay: Binding affinity to BRPF1B (unknown origin) at 20 uM by Alpha screen assay relative to control
T2 sequence (whole entry): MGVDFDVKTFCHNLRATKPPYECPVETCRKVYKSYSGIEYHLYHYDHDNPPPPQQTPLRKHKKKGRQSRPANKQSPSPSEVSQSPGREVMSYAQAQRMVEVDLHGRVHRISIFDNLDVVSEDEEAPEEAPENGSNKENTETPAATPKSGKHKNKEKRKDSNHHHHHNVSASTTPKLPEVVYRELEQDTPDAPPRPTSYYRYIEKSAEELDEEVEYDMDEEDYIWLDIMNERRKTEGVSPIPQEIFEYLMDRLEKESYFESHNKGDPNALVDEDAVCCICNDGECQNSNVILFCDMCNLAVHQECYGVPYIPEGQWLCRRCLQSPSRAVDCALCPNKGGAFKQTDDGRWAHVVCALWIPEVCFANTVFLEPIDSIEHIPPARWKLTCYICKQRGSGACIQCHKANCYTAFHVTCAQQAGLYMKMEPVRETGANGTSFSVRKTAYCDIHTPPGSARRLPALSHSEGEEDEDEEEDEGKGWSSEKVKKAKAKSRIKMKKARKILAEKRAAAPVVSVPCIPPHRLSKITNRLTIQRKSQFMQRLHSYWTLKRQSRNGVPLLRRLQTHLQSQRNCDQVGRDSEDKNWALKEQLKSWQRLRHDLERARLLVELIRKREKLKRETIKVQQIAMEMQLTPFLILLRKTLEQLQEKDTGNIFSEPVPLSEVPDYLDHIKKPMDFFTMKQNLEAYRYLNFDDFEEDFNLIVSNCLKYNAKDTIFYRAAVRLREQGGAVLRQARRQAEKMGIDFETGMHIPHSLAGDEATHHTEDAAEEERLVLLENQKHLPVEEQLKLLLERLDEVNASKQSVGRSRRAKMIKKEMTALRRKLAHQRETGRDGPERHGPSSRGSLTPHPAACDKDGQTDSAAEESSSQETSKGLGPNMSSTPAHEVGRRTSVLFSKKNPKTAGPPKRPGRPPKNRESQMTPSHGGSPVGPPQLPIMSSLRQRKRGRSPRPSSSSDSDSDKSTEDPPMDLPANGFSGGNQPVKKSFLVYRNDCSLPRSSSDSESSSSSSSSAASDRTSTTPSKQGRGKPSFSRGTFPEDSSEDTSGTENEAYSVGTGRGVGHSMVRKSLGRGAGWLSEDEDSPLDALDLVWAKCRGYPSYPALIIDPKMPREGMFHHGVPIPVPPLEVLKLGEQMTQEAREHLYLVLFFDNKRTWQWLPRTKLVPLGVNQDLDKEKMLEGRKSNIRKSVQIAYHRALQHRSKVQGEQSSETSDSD

SGC-7901 = assay: Antiproliferative activity against human SGC7901 cells incubated for 48 hrs by MTT assay; type: functional, cell-based; conditions: SGC-7901, 48 h
Outline: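 Cells kept in DMEM or RPMI 1640 with 10% FBS at 37 °C, 5% CO2. MTT added for 4 h at 37 °C, formazan dissolved in DMSO, OD read at 570 nm. Survival % taken relative to blank and control wells. Triplicate runs; IC50 from curve fit.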

A549 [5] = assay: Induction of apoptosis in human A549 cells assessed as viable cells at 0.3 uM incubated for 48 hrs by annexin V-FITC/PI double staining based flow cytometric analysis (reference value: 98.2%); type: functional; conditions: A549, 48 h, read-out: Activity
A549 [6] = assay: Induction of apoptosis in human A549 cells assessed as necrotic cells at 0.3 uM incubated for 48 hrs by annexin V-FITC/PI double staining based flow cytometric analysis (reference value: 0%); type: functional
A549 [7] = assay: Induction of apoptosis in human A549 cells assessed as early apoptotic cells at 1.0 uM incubated for 48 hrs by annexin V-FITC/PI double staining based flow cytometric analysis (reference value: 1.76%); type: functional
A549 [8] = assay: Induction of apoptosis in human A549 cells incubated for 48 hrs by annexin V-FITC/PI double staining based flow cytometric analysis; type: functional, cell-based
[9] = Half life in Sprague-Dawley rat at 2.5 mg/kg, iv measured for 0.083 to 24 hrs by LC-MS/MS analysis; type: ADME, organism-based; conditions: in vivo
[10] = MRT (0 to t) in Sprague-Dawley rat at 2.5 mg/kg, iv measured for 0.083 to 24 hrs by LC-MS/MS analysis; type: ADME, organism-based; conditions: in vivo
[11] = Cmax in Sprague-Dawley rat at 2.5 mg/kg, iv measured for 0.083 to 24 hrs by LC-MS/MS analysis; type: ADME, organism-based; design: dose 2.5 mg/kg, route intravenous; conditions: in vivo
[12] = AUC (0 to infinity) in Sprague-Dawley rat at 10 mg/kg, po measured for 0.083 to 24 hrs by LC-MS/MS analysis; type: ADME, organism-based; design: dose 10 mg/kg, route oral, time infinity; conditions: in vivo
[13] = MRT (0 to t) in Sprague-Dawley rat at 10 mg/kg, po measured for 0.083 to 24 hrs by LC-MS/MS analysis; type: ADME, organism-based; conditions: in vivo
[14] = Oral bioavailability in Sprague-Dawley rat at 10 mg/kg measured for 0.083 to 24 hrs by LC-MS/MS analysis; type: ADME, organism-based; conditions: in vivo
A549 [15] = assay: Induction of cell cycle arrest in human A549 cells assessed as accumulation at […] phase at 0.3 uM incubated for 48 hrs by BrdU/PI staining based flow cytometric analysis; type: functional
Outline: (§1)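 Subconfluent A549 cells exposed 48 h to 0.3–5.0 μM with DMSO vehicle control. Pulse-labelled with 10 μM BrdU for 30 min at 37 °C before harvest. Fixed in 70% ethanol, denatured in 2 M HCl, neutralised, then stained with fluorescein anti-BrdU antibody and propidium iodide. Analysed by flow cytometry with 488 nm excitation.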

A549 [16] = assay: Induction of cell cycle arrest in human A549 cells assessed as accumulation at […] phase at 5.0 uM incubated for 48 hrs by BrdU/PI staining based flow cytometric analysis; type: functional; outline: as §1
A549 [17] = assay: Induction of cell cycle arrest in human A549 cells assessed as increase in accumulation at G1 phase incubated for 48 hrs by BrdU/PI staining based flow cytometric analysis; type: functional; outline: as §1

Chain of Bromodomain-containing protein 3 (Homo sapiens) (Q15059 2-726 limits assumed): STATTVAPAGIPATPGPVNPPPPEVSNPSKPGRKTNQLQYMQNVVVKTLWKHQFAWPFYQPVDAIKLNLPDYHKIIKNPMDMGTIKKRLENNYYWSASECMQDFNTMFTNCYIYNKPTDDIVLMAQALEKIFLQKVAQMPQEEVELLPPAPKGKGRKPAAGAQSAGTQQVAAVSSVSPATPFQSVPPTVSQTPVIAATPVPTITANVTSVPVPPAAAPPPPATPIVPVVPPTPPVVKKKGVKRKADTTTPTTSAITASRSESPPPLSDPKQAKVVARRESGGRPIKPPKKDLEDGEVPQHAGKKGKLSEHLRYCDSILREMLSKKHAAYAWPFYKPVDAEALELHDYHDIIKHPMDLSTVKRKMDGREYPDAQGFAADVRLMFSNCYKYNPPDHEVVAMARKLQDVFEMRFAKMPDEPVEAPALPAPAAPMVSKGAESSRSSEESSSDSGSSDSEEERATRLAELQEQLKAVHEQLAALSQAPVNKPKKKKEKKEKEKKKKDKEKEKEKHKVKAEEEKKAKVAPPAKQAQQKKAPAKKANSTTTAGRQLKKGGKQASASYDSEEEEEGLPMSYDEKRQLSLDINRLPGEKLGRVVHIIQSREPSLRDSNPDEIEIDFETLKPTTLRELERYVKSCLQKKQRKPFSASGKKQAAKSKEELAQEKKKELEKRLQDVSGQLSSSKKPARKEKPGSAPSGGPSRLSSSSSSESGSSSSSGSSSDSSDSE
Chain of Bromodomain-containing protein 2 (Homo sapiens) (P25440 whole entry, looked up): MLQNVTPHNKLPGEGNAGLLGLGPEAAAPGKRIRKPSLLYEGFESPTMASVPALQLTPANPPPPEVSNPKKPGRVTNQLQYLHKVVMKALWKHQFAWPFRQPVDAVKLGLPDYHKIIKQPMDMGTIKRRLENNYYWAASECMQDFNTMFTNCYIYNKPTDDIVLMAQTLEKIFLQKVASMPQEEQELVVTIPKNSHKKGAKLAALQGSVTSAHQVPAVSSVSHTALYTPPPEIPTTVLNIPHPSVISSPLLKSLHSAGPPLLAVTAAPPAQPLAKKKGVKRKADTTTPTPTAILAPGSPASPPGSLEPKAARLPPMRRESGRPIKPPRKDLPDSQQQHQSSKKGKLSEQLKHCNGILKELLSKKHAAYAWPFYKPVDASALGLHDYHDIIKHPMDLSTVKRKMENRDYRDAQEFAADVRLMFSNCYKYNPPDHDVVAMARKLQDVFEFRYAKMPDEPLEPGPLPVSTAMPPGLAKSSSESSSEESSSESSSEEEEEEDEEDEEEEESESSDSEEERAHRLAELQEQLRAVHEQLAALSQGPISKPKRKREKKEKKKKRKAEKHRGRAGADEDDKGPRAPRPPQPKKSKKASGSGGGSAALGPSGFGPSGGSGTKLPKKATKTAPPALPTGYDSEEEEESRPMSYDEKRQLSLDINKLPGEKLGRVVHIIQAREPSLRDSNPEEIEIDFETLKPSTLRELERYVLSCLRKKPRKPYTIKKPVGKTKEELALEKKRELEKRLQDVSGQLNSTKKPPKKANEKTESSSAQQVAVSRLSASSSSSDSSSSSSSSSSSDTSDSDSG

IC50 [1]: 240 nM
Activity [2]: > 70%
Activity [3]: > 70%
Activity [4]: > 70%
Activity (Peregrin (Homo sapiens)): > 30%
IC50 (SGC-7901): 5350 nM
half-life [9]: 10.4 h
MRT last [10]: 7.93 h
Cmax [11]: 96.9 ng/mL
AUC(0-inf) [12]: 670 ng·h/mL
MRT last [13]: 7.52 h
bioavailability [14]: 36.6%
Structure (SMILES): COc1ccc(Cl)cc1S(=O)(=O)Nc1ccc2[nH]c(=O)c3ccccc3c2c1
viability at 0.3 µM (A549 [5]): 69.6%
Activity (A549 [6]): 0.02%
Activity (A549 [7]): 47.8%
Activity (A549 [8]): Dose-dependent effect
Activity (A549 [15]): 60.84%
Activity (A549 [16]): 81.66%
Activity (A549 [17]): Dose-dependent effect

Source: ChEMBL document CHEMBL4351018, “Novel phenanthridin-6(5H)-one derivatives as potent and selective BET bromodomain inhibitors: Rational design, synthesis and biological evaluation” (Eur J Med Chem, 2019)
